Data set [1] is described as follows: Drug level in normal rhesus monkey parietal cortex assessed as standard uptake value at 96.3 MBq, iv after 175 mins by microPET. Format: ADME, organism-based, Macaca mulatta. As to conditions: in vivo.
For data set [2], the system named is Kidney. Kind of data set: Biodistribution in NMRI mouse kidney assessed per gram of tissue at 3.7 MBq/mL, iv after 2 mins by gamma counting. As to conditions: in vivo. In kind it is ADME, organism-based. Summed up:
(§1)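 Male NMRI mice (30-40 g) under isoflurane (1.5-2.5% in oxygen) got 0.1 mL of HPLC-purified tracer diluted with 0.9% NaCl to 3.7 MBq/mL (ethanol ≤10%) via tail vein. Mice were decapitated at 2 or 60 min p.i., and organs, blood and urine were weighed and γ-counted. Values are background-corrected %ID or %ID/g, with blood mass taken as 7% of body mass.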

Data set [3] in a line: Drug level in normal rhesus monkey pons assessed as standard uptake value at 96.3 MBq, iv after 47.5 mins by microPET. Format: ADME, organism-based, Macaca mulatta. Particulars: in vivo.
Data set [4] can be described thus: Drug level in normal rhesus monkey parietal cortex assessed as standard uptake value at 96.3 MBq, iv after 2.5 mins by microPET. As to conditions: in vivo. In kind it is ADME, organism-based, Macaca mulatta.
In data set [5] the test system is Lung. Kind of data set: Drug level in NMRI mouse lung assessed as standard uptake value at 3.7 MBq/mL, iv after 60 mins by gamma counting. Format: ADME, organism-based. Particulars: in vivo, 1 h. Summed up: (§2)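 Male NMRI mice (30-40 g) were anaesthetised with isoflurane. Each received 0.1 mL of HPLC-purified tracer, diluted in 0.9% NaCl to 3.7 MBq/mL (ethanol ≤10%), via a tail vein. Mice were decapitated at 2 or 60 min. Organs were dissected, weighed and γ-counted with background correction. SUV = (organ cpm/organ weight)/(total recovered counts/body weight). Blood mass was taken as 7% of body mass.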

The test system of data set [6] is Heart. Briefly: Biodistribution in NMRI mouse heart at 3.7 MBq/mL, iv after 2 mins by gamma counting. Format: ADME, organism-based. As to conditions: in vivo. Summed up:
as §1

Data set [7] relates to Heart. Kind of data set: Biodistribution in NMRI mouse heart at 3.7 MBq/mL, iv after 60 mins by gamma counting. In kind it is ADME, organism-based. Particulars: in vivo, 1 h. Summed up:
as §1

The subject of data set [8] is Heart. Briefly: Biodistribution in NMRI mouse heart assessed per gram of tissue at 3.7 MBq/mL, iv after 60 mins by gamma counting. Format: ADME, organism-based. As to conditions: in vivo, 1 h. Summed up: as §1
Data set [9] concerns Heart. Briefly: Drug level in NMRI mouse heart assessed as standard uptake value at 3.7 MBq/mL, iv after 60 mins by gamma counting. As to conditions: in vivo, 1 h. Format: ADME, organism-based. Summed up:
as §2

Data set [10] in a line: Biodistribution in NMRI mouse cerebrum at 3.7 MBq/mL, iv after 2 mins by gamma counting. Format: ADME, organism-based. As to conditions: in vivo. Summed up:
as §1

A short description of data set [11]: Drug level in NMRI mouse cerebrum assessed as standard uptake value at 3.7 MBq/mL, iv after 60 mins by gamma counting. In kind it is ADME, organism-based. As to conditions: in vivo, 1 h. Summed up:
as §2

Data set [12] concerns Blood. Kind of data set: Biodistribution in NMRI mouse blood at 3.7 MBq/mL, iv after 60 mins by gamma counting. In kind it is ADME, organism-based. As to conditions: in vivo, 1 h. Summed up: as §1
In data set [13] the test system is Blood. Kind of data set: Biodistribution in NMRI mouse blood assessed per gram of tissue at 3.7 MBq/mL, iv after 2 mins by gamma counting. Format: ADME, organism-based. Particulars: in vivo. Summed up:
as §1

Data set [14] deals with Blood. Briefly: Biodistribution in NMRI mouse blood assessed per gram of tissue at 3.7 MBq/mL, iv after 60 mins by gamma counting. Format: ADME, organism-based. As to conditions: in vivo, 1 h. Summed up:
as §1

Data set [15] is described as follows: Drug level in normal rhesus monkey cerebellum assessed as standard uptake value at 96.3 MBq, iv after 52.5 mins by microPET. Format: ADME, organism-based, Macaca mulatta. Particulars: in vivo, 0.875 h. Summed up: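 One normal rhesus monkey, each tracer given iv via the vena saphena (81.2, 96.3 or 109.4 MBq), with 1 day between tracer injections. Dynamic brain μPET over 180 min used frames of 5 × 60 s, 5 × 120 s, 9 × 300 s and 12 × 600 s. Images were reconstructed by filtered back projection with a RAMP filter. Regional time-activity curves were expressed as SUV.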

The nature of data set [16]: Drug level in normal rhesus monkey frontal cortex assessed as standard uptake value at 96.3 MBq, iv after 12 mins by microPET. In kind it is ADME, organism-based, Macaca mulatta. Particulars: in vivo, 0.2 h.
The nature of data set [17]: Drug level in normal rhesus monkey pons assessed as standard uptake value at 81.2 MBq, iv after 32.5 mins by microPET. Format: ADME, organism-based, Macaca mulatta. Particulars: in vivo.
A short description of data set [18]: Drug level in normal rhesus monkey parietal cortex assessed as standard uptake value at 81.2 MBq, iv after 14 mins by microPET. In kind it is ADME, organism-based, Macaca mulatta. As to conditions: in vivo.
Data set [19] in a line: Drug level in normal rhesus monkey parietal cortex assessed as standard uptake value at 81.2 MBq, iv after 42.5 mins by microPET. Format: ADME, organism-based, Macaca mulatta. Particulars: in vivo.
Data set [20] is described as follows: Drug level in normal rhesus monkey white matter assessed as standard uptake value at 81.2 MBq, iv after 175 mins by microPET. Format: ADME, organism-based, Macaca mulatta. As to conditions: in vivo.
Data set [21] can be described thus: Drug level in normal rhesus monkey frontal cortex assessed as standard uptake value at 81.2 MBq, iv after 12 mins by microPET. Format: ADME, organism-based, Macaca mulatta. Particulars: in vivo, 0.2 h. Summed up: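 Single normal rhesus monkey; each tracer given iv via the vena saphena, with 1 day between tracer injections. Dynamic μPET ran 180 min (5×60 s, 5×120 s, 9×300 s, 12×600 s). Images were reconstructed by filtered back projection with a RAMP filter. Regional time-activity curves were expressed as SUV.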

Data set [22] is described as follows: Drug level in normal rhesus monkey frontal cortex assessed as standard uptake value at 152.9 MBq, iv after 14 mins by microPET. Format: ADME, organism-based, Macaca mulatta. As to conditions: in vivo. Summed up: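 Single normal rhesus monkey; tracer given iv via the vena saphena, 1 day apart from the other tracer injections. Dynamic μPET ran 90 min (5×60 s, 5×120 s, 9×300 s, 3×600 s). Images were reconstructed by filtered back projection with a RAMP filter. Regional time-activity curves were expressed as SUV.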

The nature of data set [23]: Drug level in normal rhesus monkey white matter assessed as standard uptake value at 152.9 MBq, iv after 6 mins by microPET. Particulars: in vivo, 0.1 h. In kind it is ADME, organism-based, Macaca mulatta.
A short description of data set [24]: Drug level in normal rhesus monkey white matter assessed as standard uptake value at 152.9 MBq, iv after 42.5 mins by microPET. Format: ADME, organism-based, Macaca mulatta. Particulars: in vivo.
Data set [25] in a line: Drug level in normal rhesus monkey thalamus assessed as standard uptake value at 152.9 MBq, iv after 2.5 mins by microPET. In kind it is ADME, organism-based, Macaca mulatta. Particulars: in vivo.
A short description of data set [26]: Drug level in normal rhesus monkey thalamus assessed as standard uptake value at 152.9 MBq, iv after 4.5 mins by microPET. In kind it is ADME, organism-based, Macaca mulatta. Particulars: in vivo, 0.075 h.
A short description of data set [27]: Drug level in normal rhesus monkey cerebellum assessed as standard uptake value at 152.9 MBq, iv after 0.5 mins by microPET. Particulars: in vivo. In kind it is ADME, organism-based, Macaca mulatta. Summed up: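 One normal rhesus monkey received each tracer via the vena saphena, with 1 day between injections. Dynamic μPET ran 180 min for 18F tracers (5×60 s, 5×120 s, 9×300 s, 12×600 s) and 90 min for the 11C tracer (5×60 s, 5×120 s, 9×300 s, 3×600 s). Filtered back-projection reconstruction (RAMP filter) was used. Time-activity curves were drawn to give regional SUV.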

A short description of data set [28]: Drug level in normal rhesus monkey thalamus assessed as standard uptake value at 152.9 MBq, iv after 75 mins by microPET. In kind it is ADME, organism-based, Macaca mulatta. As to conditions: in vivo, 1.25 h.
The nature of data set [29]: Drug level in normal rhesus monkey parietal cortex assessed as standard uptake value at 152.9 MBq, iv after 0.5 mins by microPET. Format: ADME, organism-based, Macaca mulatta. As to conditions: in vivo.
Data set [30] in a line: Drug level in normal rhesus monkey cerebellum assessed as standard uptake value at 109.4 MBq, iv after 105 mins by microPET. In kind it is ADME, organism-based, Macaca mulatta. As to conditions: in vivo, 1.75 h.
Data set [31] can be described thus: Drug level in normal rhesus monkey white matter assessed as standard uptake value at 109.4 MBq, iv after 52.5 mins by microPET. Format: ADME, organism-based, Macaca mulatta. Particulars: in vivo, 0.875 h.
Data set [32] can be described thus: Drug level in normal rhesus monkey white matter assessed as standard uptake value at 109.4 MBq, iv after 75 mins by microPET. Format: ADME, organism-based, Macaca mulatta. As to conditions: in vivo, 1.25 h.

Among the data in ChEMBL document CHEMBL1154674, “Synthesis and evaluation of three 18F-labeled aminophenylbenzothiazoles as amyloid imaging agents” (J Med Chem, 2009) are SUV and Drug uptake values, retold here.

As to `CN(C)c1ccc2nc(-c3ccc([18F])cc3)sc2c1`, the SUV in data set [1] is 1.17; in data set [3] it was 1.84; in data set [4], 2; in [5], 0.7; in [9], 0.5; in [11], 0.72. The SUV stood at 1.25 in data set [15] and 1.99 in data set [16]. Further, the Drug uptake in [2] is recorded as 11.7%; in [6], 1.2%; in data set [7], 0.2%; in [8] it was 1.3%; in data set [10] it was 2.95%; in [12] it was 2.4%. The Drug uptake in data set [13] is reported as 1.1%; in [14] it was 0.9%.
Consider `CNc1ccc2nc(-c3ccc([18F])cc3)sc2c1`, for which the SUV turned out to be 5.714 in data set [17]; 4.798 in data set [18]; 3.863 in data set [19]; 0.5 in [5]; 0.4 in [9]; 0.48 in data set [11]. For the same molecule, the figures for the SUV in data set [20] and in [21] were 4.226 and 5.988, respectively. Further, the Drug uptake in [2] was 12.6%; in [6] it was 0.8%; in data set [7], 0.2%; in [8], 1%; in data set [10], 3.42%; in [12] it was 2.2%. Further, the Drug uptake in [13] worked out at 0.7%; in data set [14], 0.9%.
`[11CH3]Nc1ccc(-c2nc3ccc(O)cc3s2)cc1` [PITTSBURGH COMPOUND B]: the SUV in data set [22] stood at 1.904; in data set [23], 1.364; in data set [24] it was 1.04; in data set [25], 1.195; in data set [26], 2.075; in data set [5], 0.4. Further, the SUV was determined as 0.7 in [9]; 0.22 in data set [11]; 0.053 in data set [27]; 0.731 in data set [28]; 0.039 in data set [29]. Further, the Drug uptake in data set [2] amounted to 19.9%; in data set [6], 0.6%; in [7] it was 0.3%; in data set [8], 2.1%; in [10], 1.08%; in data set [12], 2.7%. Further, the Drug uptake turned out to be 3.1% in data set [13] and 1.1% in [14].
On to `Nc1ccc2nc(-c3ccc([18F])cc3)sc2c1`, for which the Drug uptake in data set [2] was 13.3%; in [6] it was 0.7%; in data set [7], 0.1%; in data set [8], 0.7%; in [10], 4.56%; in data set [12] it was 1.3%. In addition, the Drug uptake is on record as 2.4% in [13] and 0.6% in [14]. Besides, the SUV in data set [5] came to 0.4; in [9], 0.2; in data set [11] it was 0.31; in data set [30] it was 2.5; in data set [31], 3.54; in data set [32], 3.63.
